The values below come from PMC6598675 (Science signaling, 2019).

Assay [1] concerns AND TCR T cells. It counts as cell-based, mouse.
In assay [2] the test system is primary mouse T cells (AND TCR transgenic), NFAT. Description: NFAT nuclear translocation of AND TCR T cells on pMHC supported bilayers. It counts as cell-based. The note with it: for agonist strength (in words): AND TCR. Summed up:
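Primary AND TCR-transgenic mouse T cells were retrovirally spinfected with NFAT-GFP (polybrene 4 μg/ml, days 3–4 post-activation) and sorted; most runs used NFAT-mCherry. Cells were added at 37°C onto Ni-chelating supported bilayers carrying His-tagged ICAM-1 (100–200 μm−2) and peptide-loaded MHC (0.1–2 μm−2). Landing was scored by RICM. NFAT activation was the nuclear/cytosolic intensity ratio. Threshold was the density near half-maximal response, with >30 cells per condition over five experiments.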

Assay [3] concerns AND TCR T cells. It counts as cell-based, mouse. Summed up: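 For each T cell, binding events and total dwell time were counted from RICM landing to first NFAT translocation. Counts were corrected for undetected prebleached events and for short events (0.8 s up to the time-lapse interval). Costimulation used His10-tagged recombinant murine CD80 ectodomain on the bilayer at 100–300 molecules/μm2. There were 7–15 cells per condition from three to seven experiments.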
This is another data set of the same source.

The subject of assay [4] is AND TCR. The assay is described as follows: Calculated probability of long-dwelling pMHC-TCR binding events. Further details: species or system mouse. The note with it: single exponential unbinding kinetics from mean dwell time. In a few lines: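 The probability that a binding event lasts 40 s was calculated assuming single-exponential unbinding at the fitted, photobleaching-corrected mean dwell time. The 40 s receptor-level threshold came from spatiotemporal correlation analysis of pMHC trajectories grouped into signaling clusters.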

Assay [5] has as its system AND TCR. Description: Single-molecule TIRF imaging of pMHC-TCR binding events. Further details: species or system mouse. Conditions: for pMHC-TCR binding / mobility under T cell (in words): 37°C, single-molecule TIRF. Summed up:
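Atto647N-peptide-MHC binding under live T cells was imaged at 37°C by single-molecule TIRF, either at 2.5 mW/cm2 with 20 ms exposures or at 0.1 mW/cm2 with 500 ms exposures. Single-step unbinding was confirmed by Bayesian change-point detection. Dwell-time distributions (>3000 trajectories, ≥25 cells) were fitted to a single exponential and corrected for photobleaching using bilayer pMHC imaged under identical conditions. Bound fraction was normalised to RICM contact area.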

The subject of assay [6] is 5c.c7 recombinant TCR. Conditions: 5c.c7 recombinant TCR binding to MCC pMHC; ref [9], [10]; cited from earlier work.
The mark [7] stands for this setting: low T102S pMHC density, cells that activated NFAT.

“And” between values parts separate entries of the source, which are not always exact repeats. Identical values can stand only once. “Also recorded” adds a separate entry of the source.

With ANERADLIAYLKQASK [T102S pMHC], the “number of correlated pMHC tracks, activating cells” value in assay [1] (low T102S pMHC density, 30-s window, cells that activated NFAT) is “between two and nine correlated pMHC tracks”. Moreover, in assay [1] (low T102S pMHC density, 30-s window, cells that did not activate NFAT), the “number of correlated pMHC tracks, nonactivating cells” value was “zero to three correlated pMHC tracks”. In assay [1] (setting [7]), the “binding events within 2 mm and 30 s of another binding event, activating cells” value worked out at 90%; the “effective mean dwell time after spatiotemporal correlation (in words)” value is given as “could resemble long-dwelling MCC pMHC binding inputs in terms of mean dwell time”. Moreover, the “binding events within the same space and time (2 mm, 30 s), nonactivating cells” value in assay [1] (low T102S pMHC density, cells that did not activate NFAT) turned out to be 68%. In addition, in assay [1] (threshold conditions), the “number of spatiotemporally correlated tracks (comparison in words)” value is on record as “more spatiotemporally correlated pMHC tracks than those exposed to MCC”. The “agonist strength (in words)” value in assay [2] was “weak agonist”. For the same molecule, in assay [2] (low T102S density), the “NFAT activation probability at low density” value is 5% and ~ 5%. In assay [2] (low T102S density vs threshold densities), the “time to NFAT translocation (comparison in words)” value is given as “took longer to translocate NFAT than those at threshold densities of either MCC or T102S pMHCs”. Besides, the “NFAT activation probability at threshold density” value in assay [2] (threshold pMHC density) came to 32%. Also, the “rate of dwell time accumulation (in words)” value in assay [3] (low T102S density, activating cells vs cells that did not activate) was “indistinguishable from cells that did not active NFAT at threshold densities”. Besides, the “probability that a pMHC-TCR binding event dwells for 40 s” value in assay [4] was 0.02.
In the case of “ANERADLIAYLKQATK [MCC pMHC, Moth cytochrome C 88–103 peptide]”, in assay [5], the “pMHC-TCR binding / mobility under T cell (in words)” value was “bimodal mobility under a T cell (cyan) and unimodal mobility on the free supported membrane; also recorded: a substantial fraction of the all pMHC under the T cell are bound as long-lived species”. The “difference in affinity MCC pMHC vs T102S pMHC” value in assay [5] (range covered by strong and weak agonist) was “fivefold”. Besides, the “agonist strength (in words)” value in assay [2] is on record as “strong agonist”. Further, the “mean dwell time (<τoff>), 5c.c7 TCR” value in assay [6] is 7.2 s. Moreover, the “probability that a pMHC-TCR binding event dwells for 40 s” value in assay [4] is on record as 0.43.
Take ANERADLIAYPKAATKF [K3 pMHC]: in assay [2], the “agonist strength (in words)” value was “moderate agonist”.
As for “ANERAELIAYLTQAAKGGSC [null pMHC, reference compound]”, the “pMHC-TCR binding / mobility under T cell (in words)” value in assay [5] is given as “did not exhibit slowed pMHC-TCR complexes”.

B1: CD80: murine costimulatory ligand CD80 (B7), recombinant, secreted, truncated ectodomain with a flexible linker and decahistidine tag (protein, UniProt Q00609 38-246, looked up)
extracellular domain: VDEQLSKSVKDKVLLPCRYNSPHEDESEDRIYWQKHDKVVLSVIAGKLKVWPEYKNRTLYDNTTYSLIILGLVLSDRGTYSCVVQKKERGTYEVKHLALVKLSIKADFSTPNITESGNPSADTKRITCFASGGFPKPRFSWLENGRELPGINTTISQDPESELYTISSQLDFNTTRNHTIKCLIKYGDAHVSEDFTWEKPPEDPPDSKN
modifications: extracellular domain flexible linker and decahistidine tag
In the case of B1, the “effect of costimulation on activation (in words)” value in assay [3] (CD80 on bilayer, 100 to 300 molecules/μm^2, cells that activated NFAT) is “cells that activated NFAT experienced a decrease in the time to activation, accumulated binding events, and cumulative dwell time”.
